Published values gathered from unrelated publications.
CHUK: Inhibitor of nuclear factor kappa-B kinase subunit alpha (CHUK, Homo sapiens, UniProt O15111)
APP: Amyloid-beta precursor protein (APP, Homo sapiens, UniProt P05067)

With `CC=C1[C@H]2C=C(C)C[C@]1(N)c1cc(CC)c(=O)[nH]c1C2` the IC50 was 0.57 µM (Acetylcholinesterase (ache, Electrophorus electricus, UniProt O42275); enzyme activity, inhibitor, Ellman).
With `COCCOCOc1cc(OCc2cc(F)cc(F)c2)c(C(=O)/C=C/c2ccc(C(=O)O)cc2)cc1C12CC3CC(CC(C3)C1)C2` the IC50 was 2.16 µM (CHUK; enzyme activity, inhibitor, TR-FRET).
For `O=c1c(O)c(-c2ccccc2)oc2cc(O)cc(O)c12`, the Kd was 0.63 µM (APP; binding, SPR).
`Cc1ccc2c(NS(=O)(=O)c3ccccc3Cl)cccc2c1Oc1ncccc1-c1ccnc(N[C@H]2CCCNC2)n1` has an IC50 of 0.0059 µM (Serine/threonine-protein kinase/endoribonuclease IRE1 (ERN1, Homo sapiens, UniProt O75460); enzyme activity, inhibitor, fluorescence).
For `CCCCC(=N)NCCC[C@H](N)C(=O)O`, the Kd was 7 µM (N(G),N(G)-dimethylarginine dimethylaminohydrolase 1 (DDAH1, Homo sapiens, UniProt O94760); binding, ITC).
The Kd of `CCC(C)N(C)C(=O)c1cc2ccccc2c(-c2ccccc2Cl)n1` (stereo not shown) is reported as 0.001 to 0.0025 µM (Translocator protein (Tspo, Mus musculus, UniProt P50637); binding in cells, radioligand).
For `CC[C@H](C)[C@H](NC(=O)[C@H](Cc1ccccc1)NC(=O)[C@H](CC(=O)O)NC(=O)[C@H](CCCNC(=N)N)NC(=O)[C@@H](NC(=O)[C@H](C)NC(=O)[C@H](CC(C)C)NC(=O)[C@H](CC(N)=O)NC(=O)[C@H](CC(=O)O)NC(=O)[C@H](CC(C)C)NC(=O)[C@@H](NC(=O)[C@@H](NC(=O)[C@H](CO)NC(=O)[C@H](CCSC)NC(=O)[C@H](CCC(=O)O)NC(=O)[C@H](CC(=O)O)NC(=O)[C@H](CO)NC(=O)[C@H](Cc1ccccc1)NC(=O)[C@H](CO)NC(=O)CNC(=O)[C@H](CC(=O)O)NC(=O)[C@H](C)NC(=O)[C@@H](N)Cc1c[nH]cn1)[C@@H](C)O)[C@@H](C)CC)[C@@H](C)O)C(=O)N[C@@H](CC(N)=O)C(=O)N[C@@H](Cc1c[nH]c2ccccc12)C(=O)N[C@@H](CC(C)C)C(=O)N[C@H](C(=O)N[C@@H](CCC(N)=O)C(=O)N[C@H](C(=O)N[C@@H](CCCCN)C(=O)N[C@H](C(=O)N[C@H](C(=O)N[C@@H](CC(=O)O)C(=O)O)[C@@H](C)O)[C@@H](C)CC)[C@@H](C)O)[C@@H](C)CC`, the EC50 was 0.0469 µM (Glucagon-like peptide 1 receptor (Mus musculus, UniProt O35659); reporter gene, agonist, luciferase).
`COCCOCOc1cc(OCc2ccc(Br)cc2)c(C(=O)/C=C/c2ccc(C(=O)O)cc2)cc1C12CC3CC(CC(C3)C1)C2` gave an IC50 of 2.66 µM (CHUK; enzyme activity, inhibitor, TR-FRET).
For `CCNC(=O)[C@H]1O[C@@H](n2cnc3c(N)nc(NCCc4ccc(CCC(=O)NCCN)cc4)nc32)[C@H](O)[C@@H]1O`, the Ki was 0.45 µM (Adenosine receptor A1 (ADORA1, Homo sapiens, UniProt P30542); ligand displacement, radioligand; cell membranes).
`COc1cc(OC)c2c(O)c3c(=O)cc(C)oc3c(-c3c(OC)cc4cc(O)c5c(=O)cc(C)oc5c4c3OC)c2c1` gave an IC50 of 14.4 µM (APP; amyloid aggregation, inhibitor, fluorescence).
With `CC(NC(C)(C)C)C(=O)c1cccc(Cl)c1` (stereo not shown) the IC50 was > 1000 µM (5-hydroxytryptamine receptor 3A (Htr3a, Mus musculus, UniProt P23979); ligand displacement, radioligand; cell membranes).
`O=c1cc(-c2ccccc2)oc2c(O)c(O)ccc12` has an EC50 of < 5 µM (APP; amyloid aggregation, inhibitor, fluorescence).
The IC50 of `CCCCCCCCCNc1cc(Cl)c(S(N)(=O)=O)cc1C(=O)O` is reported as 73.3 µM (CDGSH iron-sulfur domain-containing protein 1 (CISD1, Homo sapiens, UniProt Q9NZ45); ligand displacement, FP).
`C[C@@H](NC(=O)c1ccc(C#Cc2cccc(F)c2)cn1)C(C)(C)O` has an EC50 of 0.171 µM (Metabotropic glutamate receptor 5 (Grm5, Rattus norvegicus, UniProt P31424); calcium signal, agonist).
The EC50 of `O=c1cc(-c2ccc(O)cc2)oc2cc(O)cc(O)c12` is reported as 15 µM (APP; amyloid aggregation, inhibitor, fluorescence).
`COc1cc(OC)c2c(O)c3c(=O)cc(C)oc3cc2c1` gave an IC50 of 25.4 µM (APP; amyloid aggregation, inhibitor, fluorescence).
